Molecules are shown by their SMILES. Activity calls are given as the source filed them. No cut-off for these calls is given here.

For experiment [1], the target named is Metabotropic glutamate receptor 1 (Rattus norvegicus) (UniProt P23385). Put plainly: Ratio between EC50 of compound and glutamate measured against metabotropic glutamate receptor 1. The format is functional. The method, boiled down:
(§1)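 mGluR1a (rat, transient in LLC-PK1 or HEK 293 cells) inositol phosphate formation; EC50 from Hill fits of at least eight-point curves over 3 log units, expressed as ratio of compound EC50 to glutamate EC50 measured in the same assay.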

For experiment [2], the target named is Metabotropic glutamate receptor 2 (Rattus norvegicus) (UniProt P31421). Put plainly: Ratio between EC50 of compound and glutamate measured against Metabotropic glutamate receptor 2. The format is functional. The method, boiled down:
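mGluR2 (rat, transient in HEK 293 cells with co-expressed Gqi9 chimera) inositol phosphate formation; EC50 from Hill fits of at least eight concentrations over 3 orders of magnitude, reported as ratio to the glutamate EC50 determined under the same conditions.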

The target of experiment [3] is T1, Metabotropic glutamate receptor 1 (Rattus norvegicus, UniProt P23385). The experiment can be described thus: Inhibitory activity against Metabotropic glutamate receptor 1 in the rat LLC-PK1/HEK 293 cells. The format is cell-based, HEK293. The method, boiled down: (§2)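 Rat mGluR1a transiently expressed in LLC-PK1 or HEK 293 cells; receptor activity read as agonist-induced inositol phosphate formation. At least eight agonist concentrations spanning 3 orders of magnitude gave full dose-response curves, fitted to a Hill equation for maximal effect, EC50 (or IC50) and Hill coefficient.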

Experiment [4] addresses T1, Metabotropic glutamate receptor 1. The experiment can be described thus: Inhibitory activity against Metabotropic glutamate receptor 1 in the rat LLC-PK1/HEK 293 cells.; No effect. In kind it is cell-based. The settings on record: hek293. Put shortly:
as §2

Experiment [5] addresses Metabotropic glutamate receptor 2 (Rattus norvegicus, UniProt P31421). Put plainly: Inhibitory activity against Metabotropic glutamate receptor 2 in the rat HEK 293 cells. The format is cell-based, HEK293. The method, boiled down:
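Rat mGluR2 transiently expressed in HEK 293 cells, cotransfected with chimeric G-protein Gqi9 so the receptor couples to PLC; activity read as agonist-induced inositol phosphate formation. At least eight concentrations over 3 orders of magnitude gave full dose-response curves, Hill-equation fit giving maximal effect, EC50 (or IC50) and Hill coefficient.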

In experiment [6] the target is Metabotropic glutamate receptor 1 (Rattus norvegicus) (UniProt P23385). The experiment can be described thus: Ratio between the measured EC50 and the glutamate EC50 measured against Metabotropic glutamate receptor 1; No effect. The format is functional. The method, boiled down:
as §1

The target of experiment [7] is Metabotropic glutamate receptor 2 (Homo sapiens, UniProt Q14416). Put plainly: Inhibitory activity against human Metabotropic glutamate receptor 2.
The target of experiment [8] is T1, Metabotropic glutamate receptor 1. The experiment can be described thus: Inhibitory activity against Metabotropic glutamate receptor 1 in the rat LLC-PK1/HEK 293 cells. In kind it is cell-based, HEK293. Put shortly: as §2

Chain of Metabotropic glutamate receptor 1 (Rattus norvegicus) (P23385 19-1199 limits assumed): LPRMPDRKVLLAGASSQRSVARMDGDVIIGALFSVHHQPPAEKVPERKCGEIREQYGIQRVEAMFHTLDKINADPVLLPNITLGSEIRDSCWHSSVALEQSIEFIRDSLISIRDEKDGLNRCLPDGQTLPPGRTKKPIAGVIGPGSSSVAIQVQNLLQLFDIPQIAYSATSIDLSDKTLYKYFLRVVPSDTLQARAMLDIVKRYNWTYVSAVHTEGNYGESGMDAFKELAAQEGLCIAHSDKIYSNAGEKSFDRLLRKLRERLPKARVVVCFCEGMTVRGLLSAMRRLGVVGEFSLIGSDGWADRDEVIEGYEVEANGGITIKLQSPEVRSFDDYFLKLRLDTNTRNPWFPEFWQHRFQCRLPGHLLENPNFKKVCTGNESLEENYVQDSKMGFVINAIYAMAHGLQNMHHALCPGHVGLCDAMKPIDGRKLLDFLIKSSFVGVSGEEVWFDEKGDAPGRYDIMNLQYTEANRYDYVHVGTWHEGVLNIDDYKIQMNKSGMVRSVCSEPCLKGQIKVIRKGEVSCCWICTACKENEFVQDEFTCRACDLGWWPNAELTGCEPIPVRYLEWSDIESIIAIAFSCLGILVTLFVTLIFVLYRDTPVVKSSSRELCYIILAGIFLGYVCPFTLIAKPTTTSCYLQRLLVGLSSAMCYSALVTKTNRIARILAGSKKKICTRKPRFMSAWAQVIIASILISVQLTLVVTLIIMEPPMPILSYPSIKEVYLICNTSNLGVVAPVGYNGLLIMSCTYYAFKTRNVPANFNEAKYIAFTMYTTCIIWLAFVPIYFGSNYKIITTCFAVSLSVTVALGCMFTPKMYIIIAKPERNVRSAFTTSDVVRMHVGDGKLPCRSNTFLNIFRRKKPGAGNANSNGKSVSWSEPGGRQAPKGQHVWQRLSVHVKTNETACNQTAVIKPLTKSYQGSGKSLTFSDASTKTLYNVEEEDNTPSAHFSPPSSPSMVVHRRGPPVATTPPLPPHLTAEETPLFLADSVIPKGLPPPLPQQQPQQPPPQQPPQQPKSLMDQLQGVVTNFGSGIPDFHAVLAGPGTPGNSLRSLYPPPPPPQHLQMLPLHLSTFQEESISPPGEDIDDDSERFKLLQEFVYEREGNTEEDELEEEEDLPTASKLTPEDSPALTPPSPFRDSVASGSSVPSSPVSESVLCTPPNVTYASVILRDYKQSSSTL
Chain of Metabotropic glutamate receptor 2 (Rattus norvegicus, UniProt P31421) (P31421 whole entry): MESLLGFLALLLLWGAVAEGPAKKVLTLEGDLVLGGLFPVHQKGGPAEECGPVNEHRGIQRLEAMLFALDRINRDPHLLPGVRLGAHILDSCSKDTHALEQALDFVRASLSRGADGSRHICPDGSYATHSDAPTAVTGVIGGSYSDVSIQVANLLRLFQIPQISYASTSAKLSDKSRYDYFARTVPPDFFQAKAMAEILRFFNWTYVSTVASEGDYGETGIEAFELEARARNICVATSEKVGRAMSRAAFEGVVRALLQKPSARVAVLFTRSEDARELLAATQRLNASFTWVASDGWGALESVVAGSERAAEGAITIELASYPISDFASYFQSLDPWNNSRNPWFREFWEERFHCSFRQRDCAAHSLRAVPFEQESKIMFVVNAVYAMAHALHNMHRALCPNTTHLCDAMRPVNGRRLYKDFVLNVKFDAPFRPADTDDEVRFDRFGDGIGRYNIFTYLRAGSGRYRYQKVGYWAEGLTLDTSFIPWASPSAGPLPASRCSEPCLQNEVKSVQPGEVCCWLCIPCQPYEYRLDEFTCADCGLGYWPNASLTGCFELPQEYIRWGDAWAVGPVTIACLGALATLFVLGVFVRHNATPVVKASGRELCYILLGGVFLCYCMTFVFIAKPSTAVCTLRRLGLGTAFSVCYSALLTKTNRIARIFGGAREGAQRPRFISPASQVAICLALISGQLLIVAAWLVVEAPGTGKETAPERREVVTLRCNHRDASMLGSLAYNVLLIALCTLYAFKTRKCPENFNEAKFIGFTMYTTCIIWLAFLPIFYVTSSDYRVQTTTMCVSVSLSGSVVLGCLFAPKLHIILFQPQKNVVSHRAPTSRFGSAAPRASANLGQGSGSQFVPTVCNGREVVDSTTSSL
T1 sequence (P23385 whole entry): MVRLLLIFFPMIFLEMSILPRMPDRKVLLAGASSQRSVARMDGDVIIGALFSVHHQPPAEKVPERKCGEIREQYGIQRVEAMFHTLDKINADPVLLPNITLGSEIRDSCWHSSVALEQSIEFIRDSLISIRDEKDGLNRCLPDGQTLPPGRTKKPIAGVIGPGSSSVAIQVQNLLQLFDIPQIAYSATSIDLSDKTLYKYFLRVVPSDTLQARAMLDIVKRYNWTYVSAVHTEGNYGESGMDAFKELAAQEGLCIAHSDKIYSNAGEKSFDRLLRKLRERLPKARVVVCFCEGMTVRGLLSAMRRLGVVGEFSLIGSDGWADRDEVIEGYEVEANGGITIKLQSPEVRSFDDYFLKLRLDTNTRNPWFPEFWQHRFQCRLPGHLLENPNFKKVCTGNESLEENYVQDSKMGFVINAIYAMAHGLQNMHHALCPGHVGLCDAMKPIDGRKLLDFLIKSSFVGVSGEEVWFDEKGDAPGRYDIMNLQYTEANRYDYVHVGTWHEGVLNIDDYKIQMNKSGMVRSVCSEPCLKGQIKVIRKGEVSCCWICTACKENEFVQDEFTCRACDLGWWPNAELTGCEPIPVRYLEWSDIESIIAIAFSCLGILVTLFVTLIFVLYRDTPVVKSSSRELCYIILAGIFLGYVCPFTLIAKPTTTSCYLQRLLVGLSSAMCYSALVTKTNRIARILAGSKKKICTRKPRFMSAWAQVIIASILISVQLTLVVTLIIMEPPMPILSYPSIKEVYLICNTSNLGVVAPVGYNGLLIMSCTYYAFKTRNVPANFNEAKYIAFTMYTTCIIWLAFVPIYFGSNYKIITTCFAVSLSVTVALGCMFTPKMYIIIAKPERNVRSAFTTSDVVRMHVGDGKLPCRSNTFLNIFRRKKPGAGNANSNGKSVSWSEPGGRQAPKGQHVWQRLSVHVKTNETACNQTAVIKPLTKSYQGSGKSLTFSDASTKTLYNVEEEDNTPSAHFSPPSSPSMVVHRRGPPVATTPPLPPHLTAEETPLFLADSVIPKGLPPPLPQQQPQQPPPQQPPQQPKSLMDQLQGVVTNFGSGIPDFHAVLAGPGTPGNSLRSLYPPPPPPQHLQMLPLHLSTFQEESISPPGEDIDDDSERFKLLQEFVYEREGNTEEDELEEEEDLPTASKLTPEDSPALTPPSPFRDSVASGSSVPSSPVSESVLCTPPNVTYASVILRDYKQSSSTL
Chain of Metabotropic glutamate receptor 2 (Rattus norvegicus) (P31421 19-872 limits assumed): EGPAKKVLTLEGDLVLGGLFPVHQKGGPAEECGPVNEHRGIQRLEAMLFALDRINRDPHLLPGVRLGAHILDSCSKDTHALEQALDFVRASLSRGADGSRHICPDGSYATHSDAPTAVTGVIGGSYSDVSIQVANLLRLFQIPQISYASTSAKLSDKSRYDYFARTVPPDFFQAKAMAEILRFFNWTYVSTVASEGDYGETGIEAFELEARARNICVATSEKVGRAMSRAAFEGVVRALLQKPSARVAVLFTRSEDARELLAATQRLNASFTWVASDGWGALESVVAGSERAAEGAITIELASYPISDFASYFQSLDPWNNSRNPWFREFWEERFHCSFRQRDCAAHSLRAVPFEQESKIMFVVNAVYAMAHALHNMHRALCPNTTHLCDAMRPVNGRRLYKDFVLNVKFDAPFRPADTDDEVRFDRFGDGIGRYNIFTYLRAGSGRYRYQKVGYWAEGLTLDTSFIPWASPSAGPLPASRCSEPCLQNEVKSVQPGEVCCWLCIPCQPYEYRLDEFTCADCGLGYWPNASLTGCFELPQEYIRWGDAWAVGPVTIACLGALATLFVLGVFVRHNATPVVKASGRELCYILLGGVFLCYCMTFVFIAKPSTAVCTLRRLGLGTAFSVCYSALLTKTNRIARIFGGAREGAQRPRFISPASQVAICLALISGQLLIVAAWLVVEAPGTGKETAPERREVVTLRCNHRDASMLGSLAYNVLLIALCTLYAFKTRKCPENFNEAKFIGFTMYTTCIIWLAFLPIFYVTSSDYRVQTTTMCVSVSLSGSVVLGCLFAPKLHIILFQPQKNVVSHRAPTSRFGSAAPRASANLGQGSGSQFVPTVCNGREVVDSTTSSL
Chain of Metabotropic glutamate receptor 2 (Homo sapiens, UniProt Q14416) (Q14416 whole entry): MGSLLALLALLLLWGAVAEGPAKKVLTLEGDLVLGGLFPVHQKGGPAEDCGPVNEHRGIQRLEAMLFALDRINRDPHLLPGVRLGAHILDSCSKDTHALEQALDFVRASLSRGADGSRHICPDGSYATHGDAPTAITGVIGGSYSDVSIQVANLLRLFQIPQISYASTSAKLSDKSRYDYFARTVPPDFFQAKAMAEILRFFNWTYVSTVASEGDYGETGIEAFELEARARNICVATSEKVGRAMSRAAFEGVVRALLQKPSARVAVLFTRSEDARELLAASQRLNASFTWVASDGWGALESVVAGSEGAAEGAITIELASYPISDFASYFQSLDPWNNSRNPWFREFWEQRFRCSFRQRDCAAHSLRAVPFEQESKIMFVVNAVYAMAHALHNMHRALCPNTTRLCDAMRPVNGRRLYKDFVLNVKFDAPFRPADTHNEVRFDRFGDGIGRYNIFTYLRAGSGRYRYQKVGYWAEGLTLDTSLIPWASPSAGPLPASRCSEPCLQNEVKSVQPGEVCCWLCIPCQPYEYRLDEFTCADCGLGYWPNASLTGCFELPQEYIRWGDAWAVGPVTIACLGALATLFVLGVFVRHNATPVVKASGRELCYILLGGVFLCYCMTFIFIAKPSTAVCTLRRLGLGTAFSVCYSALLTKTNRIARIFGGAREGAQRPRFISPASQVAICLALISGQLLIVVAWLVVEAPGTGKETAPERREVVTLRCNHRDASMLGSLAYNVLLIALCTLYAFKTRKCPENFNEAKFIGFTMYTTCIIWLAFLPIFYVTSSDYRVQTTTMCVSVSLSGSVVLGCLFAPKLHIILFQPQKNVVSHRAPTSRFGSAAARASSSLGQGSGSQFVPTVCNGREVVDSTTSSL

For `O=C(O)[C@H]1C[C@H](C(=O)O)N1`, the EC50 ratio in experiment [1] is 15; in experiment [2], more than 80.
`NC1(C(=O)O)CC2CC1C2C(=O)O` (stereo in doubt; 12): the results for the EC50 ratio in experiment [1] and in experiment [2] were 0.32 and 1.1, respectively.
For `N[C@H](C(=O)O)c1cc(O)no1`, the EC50 ratio worked out at 0.91 in experiment [1] and 25 in experiment [2].
With `C=C(C[C@H](N)C(=O)O)C(=O)O`, the EC50 ratio in experiment [1] was 0.7.
The compound `NC1(C(=O)O)CC2CCC1C2C(=O)O` (stereo in doubt; 8) [listing 1 of 2 here] came in with an IC50 in experiment [3] of 300 µM.
In the case of `CC(N)(CCC(=O)O)C(=O)O` (racemic), the EC50 ratio in experiment [2] was more than 80.
For `C[C@@](N)(CCC(=O)O)C(=O)O`, in experiment [1], the EC50 ratio was more than 80.
Take `C[C@](N)(CCC(=O)O)C(=O)O`: in experiment [1], the EC50 ratio was more than 80.
Regarding `N[C@@H](CC(C(=O)O)C(=O)O)C(=O)O`, the IC50 result is “Not Active” in experiment [4] and 102 µM in experiment [5]. For the same compound, in experiment [6], the EC50 ratio entry was “inactive”.
Consider `N[C@@H](C[C@H](CC(c1ccccc1)c1ccccc1)C(=O)O)C(=O)O`, for which the IC50 result is “Not Active” in experiment [4] and 3000 nM in experiment [7].
For `CC(CC(N)C(=O)O)C(=O)O` (racemic), the EC50 ratio in experiment [1] was found to be 0.65; in experiment [2], 0.53.
As to `NC1(C(=O)O)CC2CC1C2C(=O)O` (stereo in doubt; 13), the EC50 ratio in experiment [1] was 25; in experiment [2] it was 186.
As for `N[C@H](C(=O)O)C12CC(C(=O)O)(C1)C2`, the IC50 in experiment [5] was more than 300 µM; in experiment [3] it was 25 µM. Also, the EC50 ratio in experiment [2] is more than 60.
On to `NC1(C(=O)O)CC2CCC1C2C(=O)O` (stereo in doubt; 8) [listing 2 of 2 here], for which the EC50 ratio in experiment [2] is more than 80.
The compound `N[C@H](C(=O)O)c1ccc(C(=O)O)c(O)c1` returned an IC50 in experiment [8] of 40 µM. Also, in experiment [2], the EC50 ratio is 4.
For `C[C@H](CC(=O)O)[C@H](N)C(=O)O`, the EC50 ratio in experiment [1] stood at 23; in experiment [2] it was 12.
With `N[C@@]1(C(=O)O)CC[C@H]2[C@H](C(=O)O)[C@H]21`, the EC50 ratio in experiment [2] amounted to 0.004. The IC50 in experiment [3] stood at 458 µM.
Consider `N[C@@H](CCC(=O)O)C(=O)O`, for which the EC50 ratio in experiment [1] and in experiment [2] was 1 throughout.
For `C[C@@H](C[C@H](N)C(=O)O)C(=O)O`, the EC50 ratio in experiment [1] came to 0.5; in experiment [2], 0.3.
For the compound `NC1(C(=O)O)C2CCC1C(C(=O)O)C2` (stereo unspecified), the IC50 in experiment [5] and in experiment [3] was more than 1000 µM throughout. Moreover, the EC50 ratio in experiment [1] and in experiment [2] was more than 80 in each case.
Consider `N[C@]1(C(=O)O)C[C@H](C(=O)O)[C@H](C(=O)O)C1`, for which the figures for the IC50 in experiment [5] and in experiment [3] were 88 µM and 115 µM, respectively. In addition, the EC50 ratio entry in experiment [6] was “inactive”.
For `N[C@@]1(C(=O)O)CC[C@@H](C(=O)O)C1`, the EC50 ratio was determined as 0.75 in experiment [1] and 1.6 in experiment [2].
On the same counts, the results for `C[C@H](C[C@H](N)C(=O)O)C(=O)O` are 4.6 and 23.
Take `C=C(C[C@@H](N)C(=O)O)C(=O)O`: the EC50 ratio in experiment [1] was 14.
For the compound `C=C(CC(N)C(=O)O)C(=O)O` (racemic), the results for the EC50 ratio in experiment [1] and in experiment [2] were 1.1 and 0.4, respectively.
`C[C@@H](CC(=O)O)[C@H](N)C(=O)O`: the EC50 ratio in experiment [1] is 13; in experiment [2] it was 80.
As to `N[C@H](C(=O)O)[C@@H]1C[C@H]1C(=O)O`, the EC50 ratio in experiment [1] came out at 20.
Take `N[C@@]1(C(=O)O)CN[C@@H](C(=O)O)C1`: the figures for the EC50 ratio in experiment [1] and in experiment [2] were more than 80 and 0.4, respectively.
`N[C@@H](C[C@H](CCCC(c1ccccc1)c1ccccc1)C(=O)O)C(=O)O`: the IC50 result in experiment [4] is “Not Active”; in experiment [7] it was 400 nM.
The compound `C[C@@](N)(C(=O)O)[C@H]1C[C@@H]1C(=O)O` returned an IC50 in experiment [5] of 77 µM. For the same compound, in experiment [6], the EC50 ratio entry was “inactive”.
On to `N[C@]1(C(=O)O)CC[C@H](C(=O)O)C1`, for which the EC50 ratio in experiment [1] and in experiment [2] was 10 each time.
As for `NC1(C(=O)O)CC2CCC1C2C(=O)O` (stereo in doubt; 10), the EC50 ratio in experiment [1] and in experiment [2] was more than 80 in each case.
Turning to `N[C@H](C(=O)O)c1cc(O)cc(O)c1`, in experiment [1], the EC50 ratio worked out at 0.53.
Regarding `NC1(C(=O)O)CC2CC1C2C(=O)O` (stereo in doubt; 14), the EC50 ratio came to 47 in experiment [1] and 131 in experiment [2].
On to `N[C@H](C(=O)O)C1[C@@H](C(=O)O)[C@@H]1C(=O)O` (stereo partly specified), for which the EC50 ratio in experiment [2] amounted to 0.03. In addition, half-maximal inhibition in experiment [3] (IC50) required 389 µM.
Turning to `N[C@H](C(=O)O)c1cccc(O)c1`, the EC50 ratio in experiment [1] was 7.8; in experiment [2] it was more than 80.
As for `N[C@@]1(C(=O)O)CC[C@H](C(=O)O)C1`, the EC50 ratio was more than 25 in experiment [1] and 1.2 in experiment [2].
As to `C[C@H](C[C@@H](N)C(=O)O)C(=O)O`, the EC50 ratio was 4.9 in experiment [1] and 1.1 in experiment [2].
As for `N[C@@H](Cn1oc(=O)[nH]c1=O)C(=O)O`, the EC50 ratio is 0.02 in experiment [1] and more than 90 in experiment [2].
Take `N[C@H](C(=O)O)[C@H]1C[C@@H]1C(=O)O`: the results for the EC50 ratio in experiment [1] and in experiment [2] were 5 and 0.04, respectively.

Broadly, the IC50 is the point on the concentration scale where inhibition reaches its midpoint.

Values taken from ChEMBL document CHEMBL1132716, “Agonist selectivity of mGluR1 and mGluR2 metabotropic receptors: a different environment but similar recognition of an extended glutamate conformation” (J Med Chem, 1999).
